From ChEMBL document CHEMBL4138173, “Molecular docking, design, synthesis and antifungal activity study of novel triazole derivatives” (2018)
In brackets after ≈: the same amount, converted by molar mass.

What was measured:
Assay type in all cases: functional
Aspergillus fumigatus = test: Antifungal activity against Aspergillus fumigatus after 5 to 7 days
Procedure, shortened: (§1)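 Filamentous fungi were tested by broth dilution following NCCLS recommendations. Compounds were dissolved in DMSO in growth medium, inoculated and incubated at 35 °C, with MIC80 read after 5–7 days. MIC80 is the first well with approximately 80% growth reduction relative to the drug-free well. Results are the mean of three replicates.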

Candida albicans [1] = test: Antifungal activity against Candida albicans SC5314 after 24 hrs; conditions: SC5314, 24 h
Procedure, shortened: (§2)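 Broth dilution MIC per NCCLS recommendations. Compounds were dissolved in DMSO in growth medium, then inoculated and incubated at 35 °C, with growth read at 24 h for C. albicans. MIC80 is the first well showing about 80% growth reduction versus the drug-free well. Values are the mean of three replicate tests.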

Cryptococcus neoformans = test: Antifungal activity against Cryptococcus neoformans after 72 hrs
Procedure, shortened: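 NCCLS-based broth dilution against C. neoformans. Test agents were in DMSO in growth medium, inoculated and held at 35 °C, and MIC80 was read at 72 h. MIC80 is the first well with roughly 80% less growth than the drug-free well. Each value averages three replicate tests.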

Nannizzia gypsea = test: Antifungal activity against Microsporum gypseum after 5 to 7 days; procedure, shortened: as §1
Candida albicans [2] = test: Antifungal activity against Candida albicans SCY0109 after 24 hrs; conditions: SCY0109, 24 h; procedure, shortened: as §2
Trichophyton rubrum = test: Antifungal activity against Trichophyton rubrum after 5 to 7 days
Procedure, shortened: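 Broth dilution per NCCLS recommendations against an ATCC strain; compounds dissolved in DMSO in growth medium; incubated at 35 °C. MIC80 is the first well with about 80% growth reduction versus the drug-free well, read at 5–7 days for filamentous fungi. Values are the mean of three replicate tests.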

Nakaseomyces glabratus = test: Antifungal activity against Candida glabrata after 5 to 7 days
Pichia kudriavzevii = test: Antifungal activity against Candida krusei after 5 to 7 days
Procedure, shortened: (§3)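 MIC measured by broth dilution per NCCLS recommendations. Compounds were dissolved in DMSO in growth medium, inoculated and incubated at 35 °C. MIC80 is the first well with approximately 80% lower growth than the drug-free well. Values are the mean of three replicate tests.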

Candida tropicalis = test: Antifungal activity against Candida tropicalis after 24 hrs; procedure, shortened: as §3
Candida parapsilosis = test: Antifungal activity against Candida parapsilosis after 5 to 7 days; conditions: Lodderomyces parapsilosis

SMILES | MIC80 (Aspergillus fumigatus) [µg/mL] | MIC80 (Candida albicans [1]) [µg/mL] | MIC80 (Cryptococcus neoformans) [µg/mL] | further results
C[C@@H](n1cc(CN)nn1)[C@](O)(Cn1cncn1)c1ccc(F)cc1F | > 64 | 0.25 (≈ 0.716 µM) | 0.25 (≈ 0.716 µM) | 
C[C@@H](n1cc(-c2ccc(F)cc2)nn1)[C@](O)(Cn1cncn1)c1ccc(F)cc1F | 32 (≈ 77.2 µM) | 0.0625 (≈ 0.151 µM) | 0.0625 (≈ 0.151 µM) | 
CCCCCN[C@H](C)[C@](O)(Cn1cncn1)c1ccc(F)cc1F | 4 (≈ 11.8 µM) | 0.125 (≈ 0.369 µM) | 0.125 (≈ 0.369 µM) | 
C[C@@H](n1cc(-c2ccccc2)nn1)[C@](O)(Cn1cncn1)c1ccc(F)cc1F | 16 (≈ 40.4 µM) | 0.125 (≈ 0.315 µM) | 0.0625 (≈ 0.158 µM) | 
CCCCN[C@H](C)[C@](O)(Cn1cncn1)c1ccc(F)cc1F | 8 (≈ 24.7 µM) | 0.125 (≈ 0.385 µM) | 0.125 (≈ 0.385 µM) | 
COCCCN[C@H](C)[C@](O)(Cn1cncn1)c1ccc(F)cc1F | 2 (≈ 5.88 µM) | 0.25 (≈ 0.734 µM) | 0.5 (≈ 1.47 µM) | 
C[C@@H](N1CCCC1)[C@](O)(Cn1cncn1)c1ccc(F)cc1F | 1 (≈ 3.1 µM) | 0.125 (≈ 0.388 µM) | 0.125 (≈ 0.388 µM) | 
CCCN[C@H](C)[C@](O)(Cn1cncn1)c1ccc(F)cc1F | 8 (≈ 25.8 µM) | 0.125 (≈ 0.403 µM) | 0.0625 (≈ 0.201 µM) | 
C[C@@H](NCc1ccccc1)[C@](O)(Cn1cncn1)c1ccc(F)cc1F | 1 (≈ 2.79 µM) | 0.0312 (≈ 0.0872 µM) | 0.125 (≈ 0.349 µM) | 
CCN(C1CC1)[C@H](C)[C@](O)(Cn1cncn1)c1ccc(F)cc1F | > 64 | 1 (≈ 2.97 µM) | 1 (≈ 2.97 µM) | 
C[C@@H](n1cc(-c2ccc(N)cc2)nn1)[C@](O)(Cn1cncn1)c1ccc(F)cc1F | > 64 | 0.5 (≈ 1.22 µM) | 0.5 (≈ 1.22 µM) | 
CCC(C)N[C@H](C)[C@](O)(Cn1cncn1)c1ccc(F)cc1F (stereo partly drawn) | 4 (≈ 12.3 µM) | 0.125 (≈ 0.385 µM) | 0.125 (≈ 0.385 µM) | 
Cc1ccc(-c2cn([C@H](C)[C@](O)(Cn3cncn3)c3ccc(F)cc3F)nn2)cc1 | > 64 | 0.125 (≈ 0.305 µM) | 0.0625 (≈ 0.152 µM) | 
CCCCc1ccc(-c2cn([C@H](C)[C@](O)(Cn3cncn3)c3ccc(F)cc3F)nn2)cc1 | > 64 | 4 (≈ 8.84 µM) | 8 (≈ 17.7 µM) | 
C[C@@H](n1cc(-c2cccc(F)c2)nn1)[C@](O)(Cn1cncn1)c1ccc(F)cc1F | > 64 | 0.25 (≈ 0.603 µM) | 0.0625 (≈ 0.151 µM) | 
Cc1ccc(CN(C2CC2)[C@H](C)[C@](O)(Cn2cncn2)c2ccc(F)cc2F)cc1 | > 64 | 8 (≈ 19.4 µM) | 5 (≈ 12.1 µM) | 
C[C@@H](n1cc(-c2cccc(Cl)c2)nn1)[C@](O)(Cn1cncn1)c1ccc(F)cc1F | > 64 | 0.0625 (≈ 0.145 µM) | 0.0625 (≈ 0.145 µM) | 
CCc1ccc(-c2cn([C@H](C)[C@](O)(Cn3cncn3)c3ccc(F)cc3F)nn2)cc1 | > 64 | 0.5 (≈ 1.18 µM) | 0.5 (≈ 1.18 µM) | 
C[C@@H](n1cc(-c2ccncc2)nn1)[C@](O)(Cn1cncn1)c1ccc(F)cc1F | > 64 | 1 (≈ 2.52 µM) | 1 (≈ 2.52 µM) | 
C[C@@H](N(Cc1ccc(Cl)cc1)C1CC1)[C@](O)(Cn1cncn1)c1ccc(F)cc1F | > 64 | 8 (≈ 18.5 µM) | 4 (≈ 9.24 µM) | 
CC(C)N[C@H](C)[C@](O)(Cn1cncn1)c1ccc(F)cc1F | 16 (≈ 51.6 µM) | 0.25 (≈ 0.806 µM) | 0.25 (≈ 0.806 µM) | 
C[C@@H](n1cc(-c2ccc(Br)cc2)nn1)[C@](O)(Cn1cncn1)c1ccc(F)cc1F | > 64 | 0.25 (≈ 0.526 µM) | 0.25 (≈ 0.526 µM) | 

SMILES | MIC80 (Aspergillus fumigatus) [µg/mL] | MIC80 (Candida albicans [1]) [µg/mL] | MIC80 (Cryptococcus neoformans) [µg/mL] | further results
C[C@@H](n1cc(-c2cccc(N)c2)nn1)[C@](O)(Cn1cncn1)c1ccc(F)cc1F | > 64 | 0.5 (≈ 1.22 µM) | 1 (≈ 2.43 µM) | 
C[C@@H](c1ncncc1F)[C@](O)(Cn1cncn1)c1ccc(F)cc1F [VORICONAZOLE] | 0.25 (≈ 0.716 µM) | 0.0312 (≈ 0.0895 µM) | 0.0312 (≈ 0.0895 µM) | MIC80 (Nannizzia gypsea): 0.25 µg/mL (≈ 0.716 µM); MIC80 (Candida albicans [2]): 0.0156 µg/mL (≈ 0.0447 µM); MIC80 (Trichophyton rubrum): 0.125 µg/mL (≈ 0.358 µM); MIC80 (Nakaseomyces glabratus): 0.0312 µg/mL (≈ 0.0895 µM); MIC80 (Pichia kudriavzevii): 0.25 µg/mL (≈ 0.716 µM); MIC80 (Candida tropicalis): 0.25 µg/mL (≈ 0.716 µM); MIC80 (Candida parapsilosis): 0.0312 µg/mL (≈ 0.0895 µM)
C[C@@H](N(C)C1CC1)[C@](O)(Cn1cncn1)c1ccc(F)cc1F | 8 (≈ 24.8 µM) | 0.125 (≈ 0.388 µM) | 0.125 (≈ 0.388 µM) | 
C[C@@H](n1cc(-c2ccccc2F)nn1)[C@](O)(Cn1cncn1)c1ccc(F)cc1F | 32 (≈ 77.2 µM) | 0.125 (≈ 0.302 µM) | 0.125 (≈ 0.302 µM) | 
C[C@@H](NCC1CC1)[C@](O)(Cn1cncn1)c1ccc(F)cc1F | 8 (≈ 24.8 µM) | 0.125 (≈ 0.388 µM) | 0.125 (≈ 0.388 µM) | 
C[C@@H](n1cc(C2CC2)nn1)[C@](O)(Cn1cncn1)c1ccc(F)cc1F | 32 (≈ 88.8 µM) | 0.0625 (≈ 0.173 µM) | 0.0625 (≈ 0.173 µM) | 
C[C@@H](n1cc(-c2ccccc2Cl)nn1)[C@](O)(Cn1cncn1)c1ccc(F)cc1F | 16 (≈ 37.1 µM) | 0.0156 (≈ 0.0362 µM) | 0.0156 (≈ 0.0362 µM) | 
C[C@@H](n1cc(-c2cccnc2)nn1)[C@](O)(Cn1cncn1)c1ccc(F)cc1F | > 64 | 0.5 (≈ 1.26 µM) | 1 (≈ 2.52 µM) | 
C[C@@H](NC1CC1)[C@](O)(Cn1cncn1)c1ccc(F)cc1F | 1 (≈ 3.24 µM) | 0.0156 (≈ 0.0506 µM) | 0.0156 (≈ 0.0506 µM) | MIC80 (Nannizzia gypsea): 0.125 µg/mL (≈ 0.405 µM); MIC80 (Candida albicans [2]): 0.0078 µg/mL (≈ 0.0253 µM); MIC80 (Trichophyton rubrum): 0.0625 µg/mL (≈ 0.203 µM); MIC80 (Nakaseomyces glabratus): 0.0156 µg/mL (≈ 0.0506 µM); MIC80 (Pichia kudriavzevii): 0.5 µg/mL (≈ 1.62 µM); MIC80 (Candida tropicalis): 0.5 µg/mL (≈ 1.62 µM); MIC80 (Candida parapsilosis): 0.25 µg/mL (≈ 0.811 µM)
C[C@@H](n1cc(-c2cccs2)nn1)[C@](O)(Cn1cncn1)c1ccc(F)cc1F | 16 (≈ 39.8 µM) | 0.0625 (≈ 0.155 µM) | 0.0625 (≈ 0.155 µM) | 
COc1ccc(-c2cn([C@H](C)[C@](O)(Cn3cncn3)c3ccc(F)cc3F)nn2)cc1 | > 64 | 0.125 (≈ 0.293 µM) | 0.0625 (≈ 0.147 µM) | 
C[C@@H](n1cc(-c2ccc(Cl)cc2)nn1)[C@](O)(Cn1cncn1)c1ccc(F)cc1F | 32 (≈ 74.3 µM) | 0.125 (≈ 0.29 µM) | 0.0156 (≈ 0.0362 µM) | 
C[C@@H](N(Cc1ccccc1)C1CC1)[C@](O)(Cn1cncn1)c1ccc(F)cc1F | 8 (≈ 20.1 µM) | 8 (≈ 20.1 µM) | 8 (≈ 20.1 µM) | 
C[C@@H](N=[N+]=[N-])[C@](O)(Cn1cncn1)c1ccc(F)cc1F | 8 (≈ 27.2 µM) | 0.0156 (≈ 0.053 µM) | 0.0625 (≈ 0.212 µM) | 
CCCN(C1CC1)[C@H](C)[C@](O)(Cn1cncn1)c1ccc(F)cc1F | 8 (≈ 22.8 µM) | 1 (≈ 2.85 µM) | 2 (≈ 5.71 µM) | 
C[C@@H](NC1CCCCC1)[C@](O)(Cn1cncn1)c1ccc(F)cc1F | 8 (≈ 22.8 µM) | 0.5 (≈ 1.43 µM) | 0.5 (≈ 1.43 µM) | 
CCN1CCN([C@H](C)[C@](O)(Cn2cncn2)c2ccc(F)cc2F)CC1 | 64 (≈ 175 µM) | 2 (≈ 5.47 µM) | 2 (≈ 5.47 µM) | 
CCN[C@H](C)[C@](O)(Cn1cncn1)c1ccc(F)cc1F | 32 (≈ 108 µM) | 0.5 (≈ 1.69 µM) | 0.5 (≈ 1.69 µM) | 
C[C@@H](NCc1ccc(Br)cc1)[C@](O)(Cn1cncn1)c1ccc(F)cc1F | 0.5 (≈ 1.14 µM) | 0.0156 (≈ 0.0357 µM) | 0.125 (≈ 0.286 µM) | 
C[C@@H](n1cc(-c2ccsc2)nn1)[C@](O)(Cn1cncn1)c1ccc(F)cc1F | 4 (≈ 9.94 µM) | 0.0625 (≈ 0.155 µM) | 0.0625 (≈ 0.155 µM) | 
C[C@@H](n1cc(-c2cccc(Br)c2)nn1)[C@](O)(Cn1cncn1)c1ccc(F)cc1F | > 64 | 0.5 (≈ 1.05 µM) | 1 (≈ 2.1 µM) | 
